According to ChEMBL document CHEMBL3108701, “Isolation of arginase inhibitors from the bioactivity-guided fractionation of Byrsonima coccolobifolia leaves and stems” (J Nat Prod, 2014):

Experiments:
[1] = biological target: T1, Arginase (Leishmania amazonensis, UniProt O96394); assay: Inhibition of Leishmania amazonensis recombinant arginase expressed in Escherichia coli Rosetta (DE3) pLysS using L-arginine as substrate incubated for 10 mins prior to substrate addition measured after 10 mins by colorimetry
[2] = biological target: T1, Arginase; assay: Noncompetitive inhibition of Leishmania amazonensis recombinant arginase expressed in Escherichia coli Rosetta (DE3) pLysS using L-arginine as substrate by Dixon reciprocal plot analysis
Outline: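 His-tagged enzyme purified by Ni-NTA then DEAE anion exchange. Urea production from L-arginine measured in 50 mM CHES pH 9.6 at 37 °C. Enzyme was preincubated 10 min with inhibitor at three concentrations plus a no-inhibitor control. Substrate was then added at 6.25–72.0 mM and reacted for 10 min. Urea read by urease/salicylate–hypochlorite colorimetry at 600 nm, in duplicate. Inhibition type and Ki taken from reciprocal plots.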

[3] = biological target: Arginase (Leishmania amazonensis) (UniProt O96394); assay: Noncompetitive inhibition of Leishmania amazonensis recombinant arginase expressed in Escherichia coli Rosetta (DE3) pLysS using L-arginine as substrate assessed as enzyme-substrate-inhibitor complex by Dixon reciprocal plot analysis
Outline: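 Purified recombinant L. amazonensis arginase in 50 mM CHES pH 9.6, 37 °C, with urea read at 600 nm by urease-coupled colorimetry. Three inhibitor concentrations plus an uninhibited control were tested against L-arginine at 6.25–72.0 mM. Inhibition type, Ki and Kis were taken from double-reciprocal plots.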

SMILES	IC50 [1] [µM]	Ki [2] [µM]	Kis [3] [µM]
COc1c(O)cc(-c2oc3cc(O)cc(O)c3c(=O)c2O[C@@H]2O[C@@H](C)[C@H](O)[C@@H](O)[C@H]2O)cc1O	224	–	–
CC(=O)Oc1cc(OC(C)=O)c2c(=O)c(OC(C)=O)c(-c3ccc(OC(C)=O)c(OC(C)=O)c3)oc2c1	121	–	–
C[C@H]1O[C@H](Oc2c(-c3cc(O)c(O)c(O)c3)oc3cc(O)cc(O)c3c2=O)[C@@H](O)[C@@H](O)[C@@H]1O	2.4	3.8	1.9
Oc1cc(O)c2c(c1)O[C@H](c1ccc(O)c(O)c1)[C@@H](O)C2 [CIANIDANOL]	1.7	0.6	–
C[C@@H]1O[C@@H](Oc2c(-c3ccc(O)c(O)c3)oc3cc(O)cc(O)c3c2=O)[C@H](O)[C@H](O)[C@H]1O [QUERCITRIN]	12.2	7.9	7.2
O=c1c(O)c(-c2ccc(O)cc2)oc2cc(O)cc(O)c12 [KAEMPFEROL]	55	–	–
O=c1c(O)c(-c2cc(O)c(O)c(O)c2)oc2cc(O)cc(O)c12 [MYRICETIN]	2.1	1.2	–
Oc1cc(O)c2c(c1)O[C@H](c1ccc(O)c(O)c1)[C@H](O)C2 [(-)-EPICATECHIN]	1.6	0.2	–
O=c1c(O)c(-c2ccc(O)c(O)c2)oc2cc(O)cc(O)c12 [QUERCETIN]	4	–	–

Now from value to compound, other results behind:

IC50 [1] [µM]	SMILES	Ki [2] [µM]	Kis [3] [µM]
128	COc1cc(-c2oc3cc(OC)c(OC)c(OC)c3c(=O)c2OC)cc(OC)c1OC	–	–
35.1	C[C@@H]1O[C@@H](O[C@@H]2Cc3c(O)cc(O)cc3O[C@H]2c2ccc(O)c(O)c2)[C@H](O)[C@H](O)[C@H]1O	–	–
13.7	COc1cc([C@H]2OC[C@H]3[C@@H]2CO[C@@H]3c2cc(OC)c(O)c(OC)c2)cc(OC)c1O [SYRINGARESINOL]	–	–
16.6	COC1=Cc2c(cc(OC)c3cc(C)c(OC)cc23)C(C)(C)C1=O [TRIGONOSTEMONE]	–	–
2	O=c1c(O[C@@H]2O[C@H](CO)[C@@H](O)[C@H](O)[C@H]2O)c(-c2ccc(O)c(O)c2)oc2cc(O)cc(O)c12 [ISOQUERCETIN]	–	6.9
88.1	COc1ccc(-c2oc3cc(O)cc(O)c3c(=O)c2O[C@@H]2O[C@@H](C)[C@H](O)[C@@H](O)[C@H]2O)cc1O	–	–
